The source of these data is ChEMBL document CHEMBL2062509, “Synthesis of benzo-annulated tryptanthrins and their biological properties” (Bioorg Med Chem, 2012).

Values after ≈ are worked out from the molar mass of the structure shown.

Assay [1] concerns the target DNA topoisomerase 2-alpha (Homo sapiens) (UniProt P11388). Nature of the assay: Inhibition of human DNA topoisomerase 2alpha-mediated relaxation of supercoiled pBR322 DNA at 20 uM after 30 mins by agarose gel electrophoretic analysis. In outline:
(§1)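 Human topo IIα (0.2 units) and 100 ng supercoiled pBR322, 30 min at 37 °C with or without compound in 10 mM Tris-HCl pH 7.9, 50 mM NaCl, 5 mM MgCl2, 1 mM EDTA, 1 mM ATP, 15 µg/mL BSA. Quenched with 7 mM EDTA. Resolved on 1% agarose in TAE (25 V, 4 h), ethidium-stained, supercoiled DNA quantified under UV.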

A further assay has as its system HEK293. Put plainly: Cytotoxicity against human HEK293 cells after 72 hrs by MTT assay. Conditions: HEK293, 72 h. It counts as cell-based.
For a further assay, the system named is DU-145. Nature of the assay: Cytotoxicity against human DU145 cells after 72 hrs by MTT assay. It counts as functional, cell-based. Particulars: DU-145, 72 h.
For assay [2], the species on record is Bos taurus. Put plainly: Inhibition of calf thymus DNA topoisomerase 1-mediated relaxation of supercoiled pBR322 DNA at 100 uM after 30 mins by agarose gel electrophoresis analysis.
Another assay relates to T47D. Nature of the assay: Cytotoxicity against human T47D cells after 72 hrs by MTT assay. It is filed as functional, cell-based. (Tetrazolium assays rely on reduction of a dye to a coloured formazan, in cell work by metabolically active cells.)
For the next assay, the system named is HCT-15. Nature of the assay: Cytotoxicity against human HCT15 cells after 72 hrs by MTT assay. Conditions: HCT-15, 72 h. It counts as functional, cell-based.
Assay [3] is filed under the species Bos taurus. Put plainly: Inhibition of calf thymus DNA topoisomerase 1-mediated relaxation of supercoiled pBR322 DNA at 20 uM after 30 mins by agarose gel electrophoresis analysis.
Assay [4] has as its target DNA topoisomerase 2-alpha (Homo sapiens) (UniProt P11388). Nature of the assay: Inhibition of human DNA topoisomerase 2alpha-mediated relaxation of supercoiled pBR322 DNA at 100 uM after 30 mins by agarose gel electrophoretic analysis. The procedure, abridged:
as §1

The target of assay [5] is T1, Polyunsaturated fatty acid 5-lipoxygenase (Homo sapiens, UniProt P09917).
T1 sequence (P09917 whole entry): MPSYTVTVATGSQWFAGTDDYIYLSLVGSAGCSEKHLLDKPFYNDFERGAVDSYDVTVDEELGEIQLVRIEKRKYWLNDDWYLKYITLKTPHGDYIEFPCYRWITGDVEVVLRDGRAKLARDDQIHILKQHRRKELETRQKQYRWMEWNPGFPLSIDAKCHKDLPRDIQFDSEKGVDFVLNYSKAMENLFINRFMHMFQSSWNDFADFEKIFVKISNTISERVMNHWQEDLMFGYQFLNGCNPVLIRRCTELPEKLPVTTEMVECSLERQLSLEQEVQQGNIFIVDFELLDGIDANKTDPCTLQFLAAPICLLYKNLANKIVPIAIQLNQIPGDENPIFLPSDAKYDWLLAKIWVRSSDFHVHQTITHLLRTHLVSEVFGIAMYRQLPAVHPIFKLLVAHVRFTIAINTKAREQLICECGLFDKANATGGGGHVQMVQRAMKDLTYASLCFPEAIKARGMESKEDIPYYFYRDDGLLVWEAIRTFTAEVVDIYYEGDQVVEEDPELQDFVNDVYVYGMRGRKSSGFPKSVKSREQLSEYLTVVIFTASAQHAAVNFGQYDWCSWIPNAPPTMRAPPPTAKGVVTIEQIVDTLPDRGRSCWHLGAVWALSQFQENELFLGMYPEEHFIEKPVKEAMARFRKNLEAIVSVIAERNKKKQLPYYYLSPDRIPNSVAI
Nature of the assay: Inhibition of 5-lipoxygenase.

The subject of assay [6] is Mycobacterium tuberculosis. Nature of the assay: Antituberculosis activity against Mycobacterium tuberculosis. It counts as functional.
A further assay relates to HT-1376. Put plainly: Cytotoxicity against human HT-1376 cells. It counts as functional.

Sequence of DNA topoisomerase 2-alpha (Homo sapiens) (P11388 whole entry): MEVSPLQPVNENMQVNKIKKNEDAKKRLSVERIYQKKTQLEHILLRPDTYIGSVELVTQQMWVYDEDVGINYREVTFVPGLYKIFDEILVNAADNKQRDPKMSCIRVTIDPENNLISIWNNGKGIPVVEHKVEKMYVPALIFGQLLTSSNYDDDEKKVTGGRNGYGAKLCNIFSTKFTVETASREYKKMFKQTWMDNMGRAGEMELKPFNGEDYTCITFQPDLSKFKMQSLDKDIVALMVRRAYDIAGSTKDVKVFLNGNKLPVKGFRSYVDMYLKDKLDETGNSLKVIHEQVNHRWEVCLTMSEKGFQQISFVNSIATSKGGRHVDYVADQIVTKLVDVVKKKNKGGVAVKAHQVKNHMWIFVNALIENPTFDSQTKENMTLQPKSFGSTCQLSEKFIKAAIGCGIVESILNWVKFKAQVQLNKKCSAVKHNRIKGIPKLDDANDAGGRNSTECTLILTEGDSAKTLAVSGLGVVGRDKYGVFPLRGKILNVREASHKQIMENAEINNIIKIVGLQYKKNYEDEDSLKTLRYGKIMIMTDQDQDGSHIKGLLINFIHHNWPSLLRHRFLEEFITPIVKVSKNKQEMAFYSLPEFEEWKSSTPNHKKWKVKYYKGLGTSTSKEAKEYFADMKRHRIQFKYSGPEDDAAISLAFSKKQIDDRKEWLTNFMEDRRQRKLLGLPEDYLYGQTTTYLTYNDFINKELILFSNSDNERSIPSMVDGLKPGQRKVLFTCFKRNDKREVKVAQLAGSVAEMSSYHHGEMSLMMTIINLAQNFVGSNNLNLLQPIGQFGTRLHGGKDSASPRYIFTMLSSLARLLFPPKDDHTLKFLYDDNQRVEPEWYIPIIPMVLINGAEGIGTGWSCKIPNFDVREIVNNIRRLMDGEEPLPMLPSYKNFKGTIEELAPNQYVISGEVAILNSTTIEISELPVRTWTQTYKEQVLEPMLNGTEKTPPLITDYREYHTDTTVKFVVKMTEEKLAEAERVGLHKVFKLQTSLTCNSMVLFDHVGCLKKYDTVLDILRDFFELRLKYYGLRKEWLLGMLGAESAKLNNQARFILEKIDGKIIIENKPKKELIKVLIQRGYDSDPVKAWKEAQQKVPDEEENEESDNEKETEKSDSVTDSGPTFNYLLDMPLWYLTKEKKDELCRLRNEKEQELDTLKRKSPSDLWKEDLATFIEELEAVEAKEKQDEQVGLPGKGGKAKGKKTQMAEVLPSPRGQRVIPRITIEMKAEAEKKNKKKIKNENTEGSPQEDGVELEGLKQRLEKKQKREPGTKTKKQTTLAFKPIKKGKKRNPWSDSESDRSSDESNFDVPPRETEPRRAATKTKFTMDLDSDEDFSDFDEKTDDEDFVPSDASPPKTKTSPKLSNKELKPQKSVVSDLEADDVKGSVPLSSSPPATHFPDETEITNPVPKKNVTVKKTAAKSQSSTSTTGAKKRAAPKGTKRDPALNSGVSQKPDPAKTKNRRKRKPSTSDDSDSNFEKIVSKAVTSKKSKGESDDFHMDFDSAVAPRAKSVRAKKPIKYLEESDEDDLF

By inhibition is commonly meant how much of the control response was suppressed. A lower inhibition goes with little suppression. Broadly, the IC50 is the concentration that gives 50% inhibition. High values mean a need for much substance, low ones inhibition by little substance. With `O=C1c2ccc3ccccc3c2-n2c1nc1cc3ccccc3cc1c2=O`, the inhibition worked out at 19.1% in assay [1], 84.1% in the assay filed under Bos taurus [2], 3.5% in the assay listed under Bos taurus [3] and 53.5% in assay [4]. For the same molecule, the half-maximal inhibitory concentration (IC50) in the assay on HEK293 worked out at 20.3 µM; in the assay with DU-145, 32.3 µM; with T47D, 34.9 µM; in the assay with HCT-15, 24 µM.

As to `O=C1c2cc3ccccc3cc2-n2c1nc1ccccc1c2=O`, the inhibition in [1] is 5.95%; in the assay listed under Bos taurus [2], 69.6%; in the assay listed under Bos taurus [3] it was 5.4%; in assay [4], 75.9%. Besides, the IC50 worked out at 10.7 µM in the assay with HEK293, 17.8 µM in the assay on DU-145, 21.5 µM with T47D and 6.15 µM in the assay on HCT-15.

For orientation: MIC means the smallest concentration in the dilution series that meets the test's criterion for growth inhibition. A low value points to greater potency. On to `O=C1c2ccccc2-n2c1nc1ccccc1c2=O` [TRYPTANTHRIN], for which the IC50 came out at 4.11 µM with HEK293; 0.15 µM in [5]; 6.22 µM in the assay with DU-145; 14.3 µM in the assay with T47D; 8.49 µM with HCT-15. Also, the MIC in assay [6] is 10 µg/mL (≈ 40.3 µM). In the assay with HT-1376, this molecule gave an Activity of 10 µM. Further, the inhibition in the assay filed under Bos taurus [2] was 68.4%; in the assay filed under Bos taurus [3] it was 4.09%; in [4], 4.54%.

Consider `COc1cc([C@@H]2c3cc4c(cc3[C@@H](O[C@@H]3O[C@@H]5CO[C@@H](C)O[C@H]5[C@H](O)[C@H]3O)[C@H]3COC(=O)[C@H]23)OCO4)cc(OC)c1O` [ETOPOSIDE], for which the half-inhibitory concentration (IC50) in the assay on HEK293 stood at 0.41 µM; with DU-145 it was 1.42 µM; in the assay on T47D, 1.21 µM; in the assay on HCT-15, 0.28 µM.

As for `O=C1c2ccccc2-n2c1nc1cc3ccccc3cc1c2=O` [BENZO[K]TRYPTANTHRIN], the IC50 with HEK293 was determined as 31.5 µM; in the assay on DU-145, 26 µM; in the assay on T47D it was 23.1 µM; in the assay on HCT-15, 25.8 µM. For the same molecule, the inhibition stood at 18.8% in the assay filed under Bos taurus [2] and 16% in assay [4].

As for `COc1cccc2c1C(=O)c1c(O)c3c(c(O)c1C2=O)C[C@@](O)(C(=O)CO)C[C@@H]3O[C@H]1C[C@H](N)[C@H](O)[C@H](C)O1` [DOXORUBICIN], the results for the IC50 in the assay on HEK293, in the assay with T47D and with HCT-15 were 1 µM, 1.82 µM and 1.76 µM, respectively.

Consider `O=C1c2ccc3ccccc3c2-n2c1nc1ccccc1c2=O`, for which the IC50 came to 22.1 µM in the assay on HEK293, 21.4 µM with DU-145, 22.8 µM in the assay with T47D and 12.6 µM with HCT-15. Also, the inhibition came out at 53.4% in the assay listed under Bos taurus [2], 4.1% in the assay filed under Bos taurus [3] and 14% in [4].

`CC[C@@]1(O)C(=O)OCc2c1cc1n(c2=O)Cc2cc3ccccc3nc2-1` [CAMPTOTHECIN]: the 50% inhibitory concentration (IC50) came to 7.94 µM in the assay with HEK293, 9.29 µM in the assay with DU-145, 9.17 µM with T47D and 9.92 µM with HCT-15. In addition, the inhibition was determined as 63.1% in the assay filed under Bos taurus [2] and 26.3% in the assay filed under Bos taurus [3].

For the molecule `O=C1c2cc3ccccc3cc2-n2c1nc1cc3ccccc3cc1c2=O`, the IC50 is 2.31 µM with HEK293, 26.1 µM in the assay with DU-145, 25.7 µM with T47D and 26.2 µM with HCT-15. The inhibition in the assay listed under Bos taurus [2] was 41.9%; in the assay filed under Bos taurus [3] it was 3.6%; in assay [4], 12.6%.

On to `O=C1c2c(ccc3ccccc23)-n2c1nc1ccccc1c2=O`, for which the IC50 in the assay on HEK293 came out at 25.7 µM; in the assay on DU-145 it was 27.7 µM; in the assay on T47D, 31.3 µM; in the assay with HCT-15 it was 24.7 µM. For the same molecule, the inhibition in the assay listed under Bos taurus [2] is 47.8%; in the assay filed under Bos taurus [3], 4.9%; in [4], 8.13%.

`O=C1c2c(ccc3ccccc23)-n2c1nc1cc3ccccc3cc1c2=O`: the inhibition in assay [1] turned out to be 5.83%; in the assay listed under Bos taurus [2] it was 39.1%; in the assay filed under Bos taurus [3], 3.8%; in [4] it was 71.3%. Also, the IC50 with HEK293 was found to be 24.2 µM; in the assay with DU-145, 34 µM; in the assay with T47D it was 25.2 µM; in the assay on HCT-15 it was 32.8 µM.
